Experimental data: ChEMBL document CHEMBL3352356, “N-tetradecylcarbamyl lipopeptides as novel agonists for Toll-like receptor 2” (J Med Chem, 2014)
Calls of active or inactive are those of the source. The calls are words filed in the database; no cut-off is given here.

Key:
D1 = assay: Immunostimulatory activity in C57BL/6 (H-2b) mouse D1 cells assessed as increase in IL-12p40 secretion at 30 pM to 30 nM after 24 hrs by ELISA/DC maturation assay; assay type: functional, cell-based
In short: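 Cells were D1, a growth factor-dependent immature spleen-derived dendritic cell line from C57BL/6 (H-2b) mice. Compounds were titrated at 4 concentrations in complete IMDM, with about 40.000 cells per well. After 24 hours at 37°C, supernatant IL-12p40 was measured by ELISA. Assays were run in triplicate, with standard deviation shown.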

[1] = molecular target: Toll-like receptor 2 (Homo sapiens) (UniProt O60603); assay: Activation of human TLR2 expressed in HEK293 cells assessed as IL-8 secretion after 48 hrs by ELISA
Toll-like receptor 2 (Homo sapiens), sequence (O60603 whole entry): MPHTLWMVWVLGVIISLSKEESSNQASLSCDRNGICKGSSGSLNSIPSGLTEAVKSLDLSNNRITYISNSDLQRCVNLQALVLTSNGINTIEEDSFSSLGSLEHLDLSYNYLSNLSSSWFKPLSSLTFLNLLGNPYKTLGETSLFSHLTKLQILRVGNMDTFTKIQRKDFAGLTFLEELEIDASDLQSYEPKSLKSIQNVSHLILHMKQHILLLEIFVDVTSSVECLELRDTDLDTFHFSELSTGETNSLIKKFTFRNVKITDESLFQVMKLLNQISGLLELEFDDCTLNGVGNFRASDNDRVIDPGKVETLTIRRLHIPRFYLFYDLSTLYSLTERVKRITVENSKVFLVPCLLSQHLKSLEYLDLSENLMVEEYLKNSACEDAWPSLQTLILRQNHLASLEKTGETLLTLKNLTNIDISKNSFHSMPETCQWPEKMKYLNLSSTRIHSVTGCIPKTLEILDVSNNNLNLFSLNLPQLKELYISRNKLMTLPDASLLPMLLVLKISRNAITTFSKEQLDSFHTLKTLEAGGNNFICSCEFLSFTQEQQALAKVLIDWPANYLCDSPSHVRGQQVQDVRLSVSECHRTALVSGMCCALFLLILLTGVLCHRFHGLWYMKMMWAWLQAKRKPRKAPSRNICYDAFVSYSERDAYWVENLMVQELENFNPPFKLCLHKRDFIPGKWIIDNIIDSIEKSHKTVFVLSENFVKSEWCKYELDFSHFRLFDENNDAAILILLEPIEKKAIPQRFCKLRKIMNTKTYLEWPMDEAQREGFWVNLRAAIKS

[2] = molecular target: Toll-like receptor 2 (Homo sapiens) (UniProt O60603); assay: Activation of human TLR2 expressed in HEK293 cells assessed as IL-8 secretion at 30 to 300 nM after 48 hrs by ELISA

| Compound | Activity [1] | Activity [2] | Activity (D1) |
| --- | --- | --- | --- |
| CCCCCCCCCCCCCCCC(=O)OCC(CSC[C@H](NC(=O)NCCCCCCCCCCCCCC)C(=O)N[C@@H](CC(N)=O)C(=O)N[C@@H](CCCCN)C(=O)N[C@@H](CCCCN)C(=O)N[C@@H](CCCCN)C(=O)N[C@@H](CCCCN)C(N)=O)OC(=O)CCCCCCCCCCCCCCC (mixture of isomers) | Dose-dependent effect | – | Active |
| CCCCCCCCCCCCCCCC(=O)OCC(CSC[C@H](NC(=O)NCCCCCCCCCCCCCC)C(=O)NC[C@H](CCCCN)C(=O)N[C@@H](CCCCN)C(=O)N[C@@H](CCCCN)C(=O)N[C@@H](CCCCN)C(=O)N[C@@H](CCCCN)C(N)=O)OC(=O)CCCCCCCCCCCCCCC (mixture of isomers) | – | inactive | inactive |
| CCCCCCCCCCCCCCCC(=O)OCC(CSC[C@H](NC(=O)NCCCCCCCCCCCCCC)C(=O)N[C@@H](CC#N)C(=O)N[C@@H](CCCCN)C(=O)N[C@@H](CCCCN)C(=O)N[C@@H](CCCCN)C(=O)N[C@@H](CCCCN)C(N)=O)OC(=O)CCCCCCCCCCCCCCC (mixture of isomers) | Dose-dependent effect | – | Active |
| CCCCCCCCCCCCCCCC(=O)OCC(CSC[C@H](NC(=O)NCCCCCCCCCCCCCC)C(=O)NCC(=O)N[C@@H](CCCCN)C(=O)N[C@@H](CCCCN)C(=O)N[C@@H](CCCCN)C(=O)N[C@@H](CCCCN)C(N)=O)OC(=O)CCCCCCCCCCCCCCC (mixture of isomers) | Dose-dependent effect | – | – |
| C=CC[C@H](NC(=O)[C@H](CSCC(COC(=O)CCCCCCCCCCCCCCC)OC(=O)CCCCCCCCCCCCCCC)NC(=O)NCCCCCCCCCCCCCC)C(=O)N[C@@H](CCCCN)C(=O)N[C@@H](CCCCN)C(=O)N[C@@H](CCCCN)C(=O)N[C@@H](CCCCN)C(N)=O (mixture of isomers) | Dose-dependent effect | – | Active |
| CCCCCCCCCCCCCCCC(=O)OCC(CSC[C@H](NC(=O)NCCCCCCCCCCCCCC)C(=O)N[C@@H](CCN)C(=O)N[C@@H](CCCCN)C(=O)N[C@@H](CCCCN)C(=O)N[C@@H](CCCCN)C(=O)N[C@@H](CCCCN)C(N)=O)OC(=O)CCCCCCCCCCCCCCC (mixture of isomers) | Dose-dependent effect | – | Active |
| C=CC[C@@H](NC(=O)[C@H](CSCC(COC(=O)CCCCCCCCCCCCCCC)OC(=O)CCCCCCCCCCCCCCC)NC(=O)NCCCCCCCCCCCCCC)C(=O)N[C@@H](CCCCN)C(=O)N[C@@H](CCCCN)C(=O)N[C@@H](CCCCN)C(=O)N[C@@H](CCCCN)C(N)=O (mixture of isomers) | – | inactive | – |
| CCCCCCCCCCCCCCCC(=O)OCC(CSC[C@H](NC(=O)NCCCCCCCCCCCCCC)C(=O)N[C@H](C(=O)N[C@@H](CCCCN)C(=O)N[C@@H](CCCCN)C(=O)N[C@@H](CCCCN)C(=O)N[C@@H](CCCCN)C(N)=O)c1cccs1)OC(=O)CCCCCCCCCCCCCCC (mixture of isomers) | Dose-dependent effect | – | – |
| C#CC[C@H](NC(=O)[C@H](CSCC(COC(=O)CCCCCCCCCCCCCCC)OC(=O)CCCCCCCCCCCCCCC)NC(=O)NCCCCCCCCCCCCCC)C(=O)N[C@@H](CCCCN)C(=O)N[C@@H](CCCCN)C(=O)N[C@@H](CCCCN)C(=O)N[C@@H](CCCCN)C(N)=O (mixture of isomers) | Dose-dependent effect | – | Active |
| CCCCCCCCCCCCCCCC(=O)OCC(CSC[C@H](NC(=O)NCCCCCCCCCCCCCC)C(=O)N[C@@H](Cc1cccs1)C(=O)N[C@@H](CCCCN)C(=O)N[C@@H](CCCCN)C(=O)N[C@@H](CCCCN)C(=O)N[C@@H](CCCCN)C(N)=O)OC(=O)CCCCCCCCCCCCCCC (mixture of isomers) | Dose-dependent effect | – | inactive |
| CCCCCCCCCCCCCCCC(=O)OCC(CSC[C@H](NC(=O)NCCCCCCCCCCCCCC)C(=O)NCCC(=O)N[C@@H](CCCCN)C(=O)N[C@@H](CCCCN)C(=O)N[C@@H](CCCCN)C(=O)N[C@@H](CCCCN)C(N)=O)OC(=O)CCCCCCCCCCCCCCC (mixture of isomers) | Dose-dependent effect | – | inactive |
| CCCCCCCCCCCCCCCC(=O)OCC(CSC[C@H](NC(=O)NCCCCCCCCCCCCCC)C(=O)N[C@H](C(=O)N[C@@H](CCCCN)C(=O)N[C@@H](CCCCN)C(=O)N[C@@H](CCCCN)C(=O)N[C@@H](CCCCN)C(N)=O)C(C)(C)S)OC(=O)CCCCCCCCCCCCCCC (mixture of isomers) | Dose-dependent effect | – | inactive |
| CCCCCCCCCCCCCCCC(=O)OCC(CSC[C@H](NC(=O)NCCCCCCCCCCCCCC)C(=O)N[C@@H](CCCC)C(=O)N[C@@H](CCCCN)C(=O)N[C@@H](CCCCN)C(=O)N[C@@H](CCCCN)C(=O)N[C@@H](CCCCN)C(N)=O)OC(=O)CCCCCCCCCCCCCCC (mixture of isomers) | Dose-dependent effect | – | Active |
| CCCCCCCCCCCCCCCC(=O)OCC(CSC[C@H](NC(=O)NCCCCCCCCCCCCCC)C(=O)N[C@@H](Cc1ccc2ccccc2c1)C(=O)N[C@@H](CCCCN)C(=O)N[C@@H](CCCCN)C(=O)N[C@@H](CCCCN)C(=O)N[C@@H](CCCCN)C(N)=O)OC(=O)CCCCCCCCCCCCCCC (mixture of isomers) | – | inactive | inactive |
| CCCCCCCCCCCCCCCC(=O)OCC(CSC[C@H](NC(=O)NCCCCCCCCCCCCCC)C(=O)N[C@@H](Cc1ccccc1)C(=O)N[C@@H](CCCCN)C(=O)N[C@@H](CCCCN)C(=O)N[C@@H](CCCCN)C(=O)N[C@@H](CCCCN)C(N)=O)OC(=O)CCCCCCCCCCCCCCC (mixture of isomers) | Dose-dependent effect | – | inactive |

More lines, main results first:

| Activity [1] | Activity [2] | Compound | Activity (D1) |
| --- | --- | --- | --- |
| Dose-dependent effect | – | CCCCCCCCCCCCCCCC(=O)OCC(CSC[C@H](NC(=O)NCCCCCCCCCCCCCC)C(=O)N[C@@H](CC)C(=O)N[C@@H](CCCCN)C(=O)N[C@@H](CCCCN)C(=O)N[C@@H](CCCCN)C(=O)N[C@@H](CCCCN)C(N)=O)OC(=O)CCCCCCCCCCCCCCC (mixture of isomers) | Active |
| – | inactive | CCCCCCCCCCCCCCCC(=O)OCC(CSC[C@H](NC(=O)NCCCCCCCCCCCCCC)C(=O)N[C@@H](CS)C(=O)N[C@@H](CCCCN)C(=O)N[C@@H](CCCCN)C(=O)N[C@@H](CCCCN)C(=O)N[C@@H](CCCCN)C(N)=O)OC(=O)CCCCCCCCCCCCCCC (mixture of isomers) | inactive |
| Dose-dependent effect | – | CCCCCCCCCCCCCCCC(=O)OCC(CSC[C@H](NC(=O)NCCCCCCCCCCCCCC)C(=O)N[C@@H](C)C(=O)N[C@@H](CCCCN)C(=O)N[C@@H](CCCCN)C(=O)N[C@@H](CCCCN)C(=O)N[C@@H](CCCCN)C(N)=O)OC(=O)CCCCCCCCCCCCCCC (mixture of isomers) | – |
| – | inactive | CCCCCCCCCCCCCCCC(=O)OCC(CSC[C@H](NC(=O)NCCCCCCCCCCCCCC)C(=O)N[C@H](CS)C(=O)N[C@@H](CCCCN)C(=O)N[C@@H](CCCCN)C(=O)N[C@@H](CCCCN)C(=O)N[C@@H](CCCCN)C(N)=O)OC(=O)CCCCCCCCCCCCCCC (mixture of isomers) | inactive |
| Dose-dependent effect | – | CCCCCCCCCCCCCCCC(=O)OCC(CSC[C@H](NC(=O)NCCCCCCCCCCCCCC)C(=O)N[C@@H](CCC)C(=O)N[C@@H](CCCCN)C(=O)N[C@@H](CCCCN)C(=O)N[C@@H](CCCCN)C(=O)N[C@@H](CCCCN)C(N)=O)OC(=O)CCCCCCCCCCCCCCC (mixture of isomers) | Active |
| Dose-dependent effect | – | CCCCCCCCCCCCCCCC(=O)OCC(CSC[C@H](NC(=O)NCCCCCCCCCCCCCC)C(=O)N[C@@H](CO)C(=O)N[C@@H](CCCCN)C(=O)N[C@@H](CCCCN)C(=O)N[C@@H](CCCCN)C(=O)N[C@@H](CCCCN)C(N)=O)OC(=O)CCCCCCCCCCCCCCC (mixture of isomers) | Active |
| Dose-dependent effect | – | CCCCCCCCCCCCCCCC(=O)OCC(CSC[C@H](NC(=O)NCCCCCCCCCCCCCC)C(=O)N[C@@H](CN)C(=O)N[C@@H](CCCCN)C(=O)N[C@@H](CCCCN)C(=O)N[C@@H](CCCCN)C(=O)N[C@@H](CCCCN)C(N)=O)OC(=O)CCCCCCCCCCCCCCC (mixture of isomers) | inactive |
